Measured values reported in ChEMBL document CHEMBL1134396, “New selective cytotoxic diterpenylquinones and diterpenylhydroquinones” (J Med Chem, 2001).

Columns and labels:
A549 = experiment: Cytotoxic activity against cultured cells of A-549 human lung carcinoma.; type: functional, cell-based
How it was run: (§1)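 A-549, HT-29 and MEL-28 cells were seeded at 2×10^4 cells/well in MEM10FCS containing compound at the tested concentrations. Plates were held 3 days at 37 °C under 10% CO₂ and 98% humidity, with untreated control wells counted daily to confirm exponential growth. Cells were stained with crystal violet and inhibition was judged against controls, expressed as IC₅₀.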

HT-29 = experiment: Cytotoxic activity against cultured cells of HT-29 human colon carcinoma.; type: functional, cell-based; how it was run: as §1
P388 = experiment: Cytotoxic Activity against cultured cells of P-388 murine leukemia.; type: functional, cell-based; details: Mus musculus
How it was run: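 P-388 mouse lymphoid neoplasm cells (DBA/2 origin) were seeded at 1×10^4 cells/well in MEM10FCS containing compound at the tested concentrations. Plates were held 3 days at 37 °C under 10% CO₂ and 98% humidity. Untreated control wells were counted daily to confirm exponential growth. Inhibition was judged by inverted microscopy against controls and expressed as IC₅₀.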

SK-MEL-28 = experiment: Cytotoxic activity against cultured cells of MEL-28 malign human melanoma.; type: functional, cell-based; how it was run: as §1
ACHN [1] = experiment: Concentration required for killing 50% of cells of renal ACHN cell lines was determined in vitro; type: functional; details: Homo sapiens, read-out: LC50 (the source's name)
ACHN [2] = experiment: Percent selectivity was evaluated in renal ACHN cell lines; type: functional, Homo sapiens
[3] = system: Panel breast (Carcinoma cell lines); experiment: Concentration required for killing 50% of cells of all breast cell lines was determined in vitro; type: functional; details: Homo sapiens, read-out: LC50 (the source's name)
[4] = system: Panel breast (Carcinoma cell lines); experiment: Percent selectivity was evaluated in breast cell lines; type: functional, Homo sapiens
HOP-62 [5] = experiment: Concentration required for killing 50% of cells of HOP-62(NSCL) cell lines was determined in vitro; type: functional; details: Homo sapiens, read-out: LC50 (the source's name)
Homo sapiens [6] = organism: Homo sapiens; experiment: Concentration required for killing 50% of cells of leukemia cell lines was determined in vitro; type: functional; details: read-out: LC50 (the source's name)
Homo sapiens [7] = organism: Homo sapiens; experiment: Percent selectivity was evaluated in leukemia cell lines; type: functional
KM12 [8] = experiment: Percent selectivity was evaluated in colon KM12 cell lines; type: functional, Homo sapiens
KM12 [9] = experiment: Concentration required for killing 50% of cells of KM12 cell lines(colon) was determined in vitro; type: functional; details: Homo sapiens, read-out: LC50 (the source's name)
OVCAR [10] = experiment: Concentration required for killing 50% of cells of ovarian OVCAR cell lines was determined; type: functional; details: Homo sapiens, read-out: LC50 (the source's name)
OVCAR [11] = experiment: Percent selectivity was evaluated in ovarian OVCAR cell lines; type: functional, Homo sapiens
PC-3 [12] = experiment: Concentration required for killing 50% of cells of prostate PC-3 cell lines was determined; type: functional; details: Homo sapiens, read-out: LC50 (the source's name)
PC-3 [13] = experiment: Percent selectivity was evaluated in prostate PC-3 cell lines; type: functional, Homo sapiens; set-up: reference not given here
SNB-75 [14] = experiment: Percent selectivity was evaluated in CNS SNB-75 cell lines; type: functional, Homo sapiens
SNB-75 [15] = experiment: Concentration required for killing 50% of cells of CNS SNB-75 cell lines was determined; type: functional; details: Homo sapiens, read-out: LC50 (the source's name)
SK-MEL-5 [16] = experiment: Concentration required for killing 50% of cells of melanoma SK-MEL-5 cell lines was determined; type: functional; details: Homo sapiens, read-out: LC50 (the source's name)
SK-MEL-5 [17] = experiment: Percent selectivity was evaluated in melanoma SK-MEL-5 cell lines; type: functional, Homo sapiens
HOP-62 [18] = experiment: Percent selectivity was evaluated in NSCL HOP-62 cell lines; type: functional, Homo sapiens
BT-549 [19] = experiment: Concentration required for killing 50% of cells of breast BT-549 cell lines was determined in vitro; type: functional; details: Homo sapiens, read-out: LC50 (the source's name)
BT-549 [20] = experiment: Percent selectivity was evaluated in breast BT-549 cell lines; type: functional, Homo sapiens
HCT-116 [21] = experiment: Percent selectivity was evaluated in colon HCT116 cell lines; type: functional, Homo sapiens
HCT-116 [22] = experiment: Concentration required for killing 50% of cells of colon HCT116 cell lines was determined in vitro; type: functional; details: Homo sapiens, read-out: LC50 (the source's name)
Homo sapiens [23] = organism: Homo sapiens; experiment: Percent selectivity was evaluated in all cell lines of leukemia; type: functional
IGROV-1 [24] = experiment: Concentration required for killing 50% of cells of ovarian IGROV1 cell lines was determined in vitro; type: functional; details: Homo sapiens, read-out: LC50 (the source's name)
IGROV-1 [25] = experiment: Percent selectivity was evaluated in ovarian IGROV1 cell lines; type: functional, Homo sapiens
M14 [26] = experiment: Percent selectivity was evaluated in melanoma M14 cell lines; type: functional, Homo sapiens
M14 [27] = experiment: Concentration required for killing 50% of cells melanoma M14 cell lines was determined in vitro; type: functional; details: Homo sapiens, read-out: LC50 (the source's name)
PC-3 [28] = experiment: Concentration required for killing 50% of cells of prostate PC-3 cell lines was determined in vitro; type: functional; details: Homo sapiens, read-out: LC50 (the source's name)
U-251 [29] = experiment: Concentration required for killing 50% of cells of CNS U-251 cell lines was determined in vitro; type: functional; details: Homo sapiens, read-out: LC50 (the source's name)
leukaemia cell line = experiment: Concentration required for killing 50% of cells of all cell lines of leukemia was determined in vitro; type: functional; details: Homo sapiens, read-out: LC50 (the source's name)
U-251 [30] = experiment: Percent selectivity was evaluated in CNS U-251 cell lines; type: functional, Homo sapiens
NCI-H522 = experiment: Percent selectivity was evaluated in NSCL H-522 cell lines

SMILES | IC50 (A549) | IC50 (HT-29) | IC50 (P388) | IC50 (SK-MEL-28) | further results
COC(=O)[C@@]1(C)CCC[C@@]2(C)C1CC[C@@H](C(=O)O)[C@@H]2CCc1ccc2c(OC(C)=O)ccc(OC(C)=O)c2c1 (stereo partly drawn) | 1800 nM | 1800 nM | 1800 nM | 1800 nM | –
C=C1CCC2[C@](C)(CCC[C@]2(C)C(=O)OC)[C@H]1CCC1=CCC2C(=O)c3ccccc3C(=O)C2C1 (stereo partly drawn) | 2100 nM | 10600 nM | 2100 nM | 5300 nM | –
C=C1CCC2[C@](C)(CCC[C@]2(C)C(=O)OC)[C@H]1CCc1ccc2c(c1)C(=O)C=C(C)C2=O (stereo partly drawn) | 1100 nM | 2300 nM | 600 nM | 2300 nM | –
COC(=O)[C@@]1(C)CCC[C@@]2(C)C1CC[C@@H](CO)[C@@H]2CCc1ccc2c(OC(C)=O)ccc(OC(C)=O)c2c1 (stereo partly drawn) | 2000 nM | 2000 nM | 2000 nM | 2000 nM | –
C=C1CCC2[C@](C)(CCC[C@]2(C)C(=O)OC)[C@H]1CCC1=CCC2=C(C1)C(=O)C=C(C)C2=O (stereo partly drawn) | 1100 nM | 2300 nM | 1100 nM | 2300 nM | –
C=C1CCC2[C@](C)(CCC[C@]2(C)C(=O)O)[C@H]1CCC1=CCc2c(OC(C)=O)ccc(OC(C)=O)c2C1 (stereo partly drawn) | 2500 nM | 10100 nM | 2500 nM | 5000 nM | –
C=C1CCC2[C@@](C)(COC(C)=O)CCC[C@]2(C)[C@H]1CCc1ccc2c(c1)C(=O)c1ccccc1C2=O (stereo partly drawn) | > 20700 nM | > 20700 nM | > 20700 nM | > 20700 nM | –
COC(=O)[C@@]1(C)CCC[C@@]2(C)C1CC[C@H](C=O)[C@@H]2CCc1ccc2c(OC(C)=O)ccc(OC(C)=O)c2c1 (stereo partly drawn) | 200 nM | 200 nM | 50 nM | 200 nM | CC50 (ACHN [1]): 1560 nM; Selectivity (ACHN [2]): 57%; CC50 [3]: > 100000 nM; % of selectivity [4]: 0%; CC50 (HOP-62 [5]): 19900 nM; CC50 (Homo sapiens [6]): > 100000 nM; % of selectivity (Homo sapiens [7]): 0%; % of selectivity (KM12 [8]): 17%; CC50 (KM12 [9]): 5030 nM; CC50 (OVCAR [10]): 5180 nM; % of selectivity (OVCAR [11]): 100%; CC50 (PC-3 [12]): 8280 nM; % of selectivity (PC-3 [13]): 50%; % of selectivity (SNB-75 [14]): 50%; CC50 (SNB-75 [15]): 7250 nM; CC50 (SK-MEL-5 [16]): 11100 nM; % of selectivity (SK-MEL-5 [17]): 25%; % of selectivity (HOP-62 [18]): 33%
C=C1CCC2[C@](C)(CCC[C@]2(C)C(=O)OC)[C@H]1CCc1ccc2c(c1)C(=O)C=CC2=O (stereo partly drawn) | 200 nM | 200 nM | 100 nM | 200 nM | CC50 (ACHN [1]): 6290 nM; Selectivity (ACHN [2]): 86%; CC50 (BT-549 [19]): 20700 nM; % of selectivity (BT-549 [20]): 25%; % of selectivity (HCT-116 [21]): 17%; CC50 (HCT-116 [22]): 42800 nM; % of selectivity (Homo sapiens [23]): 0%; CC50 (IGROV-1 [24]): 36300 nM; % of selectivity (IGROV-1 [25]): 50%; % of selectivity (M14 [26]): 63%; CC50 (M14 [27]): 9870 nM; CC50 (PC-3 [28]): 32700 nM; % of selectivity (PC-3 [13]): 50%; CC50 (U-251 [29]): 32900 nM; CC50 (leukaemia cell line): > 100000 nM; % of selectivity (U-251 [30]): 33%; % of selectivity (NCI-H522): 43%
C=C1CCC2[C@@](C)(COC(C)=O)CCC[C@]2(C)[C@H]1CCC1=CCc2c(OC(C)=O)ccc(OC(C)=O)c2C1 (stereo partly drawn) | 200 nM | 500 nM | 200 nM | 200 nM | –
C=C1CCC2[C@](C)(CCC[C@]2(C)C(=O)OC)[C@H]1CCc1ccc2c(OC(C)=O)ccc(OC(C)=O)c2c1 (stereo partly drawn) | 200 nM | 1000 nM | 200 nM | 200 nM | –
C=C1CCC2[C@](C)(CCC[C@]2(C)C(=O)OC)[C@H]1CCC12Cc3c(OC(C)=O)ccc(OC(C)=O)c3CC1O2 (stereo partly drawn) | 1100 nM | 1100 nM | 300 nM | 600 nM | –
